The values below come from ChEMBL document CHEMBL3102696, “Synthesis/biological evaluation of hydroxamic acids and their prodrugs as inhibitors for Botulinum neurotoxin A light chain” (Bioorg Med Chem, 2014).

The term IC50 denotes the concentration needed to halve the response being measured. Low readings indicate greater potency in that assay, high ones weaker potency in that assay. The term Ki denotes the dissociation constant of the complex between target and ligand, obtained from inhibition or displacement. Low values mean tighter binding, high ones weaker binding. As a reminder, the EC50 is the concentration that produces a half-maximal response. Low readings indicate higher potency in that assay, high ones lower potency in that assay.

The target of data set [1] is T1, Botulinum neurotoxin type A (Clostridium botulinum, UniProt P0DPI0). Put plainly: Inhibition of Clostridium botulinum BoNT/A light chain (1 to 425 amino acids) by FRET method. The method, boiled down: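 Recombinant truncated light chain (residues 1–425) at 37 nM, incubated with SNAPtide, a 13mer SNAP-25 pseudosubstrate carrying a FITC fluorophore and a DABCYL quencher. Cleavage read as FRET fluorescence.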

Data set [2] deals with T1, Botulinum neurotoxin type A. The experiment in a line: Inhibition of Clostridium botulinum BoNT/A light chain (1 to 425 amino acids) by LC-MS analysis.
A short description of data set [3]: Cytotoxicity against human induced pluripotent stem cell-derived neurons at 1 mM. The note with it: induced pluripotent stem cell-derived neuron, 1000 µM.
For data set [4], the target named is Botulinum neurotoxin type A (Clostridium botulinum) (UniProt P0DPI0). The note with it: Hall A hyper.
Data set [5] shares this target. The following applies: Hall A hyper. The source holds these as a separate data set.
Data set [6] in a line: Cytotoxicity against human induced pluripotent stem cell-derived neurons at 150 uM. The note with it: induced pluripotent stem cell-derived neuron.
A short description of data set [7]: Cytotoxicity against human induced pluripotent stem cell-derived neurons at 200 uM. The note with it: induced pluripotent stem cell-derived neuron.
Data set [8] deals with T1, Botulinum neurotoxin type A. More on the design: species or system Hall A hyper.
The target in data set [9] is Botulinum neurotoxin type A (Clostridium botulinum) (UniProt P0DPI0). The note with it: Hall A hyper. This is another data set of the same source.

Calls of active or inactive are those of the source. No cut-off for these calls is given here. Some results are limits rather than exact numbers.

T1 sequence (P0DPI0 2-448 limits assumed): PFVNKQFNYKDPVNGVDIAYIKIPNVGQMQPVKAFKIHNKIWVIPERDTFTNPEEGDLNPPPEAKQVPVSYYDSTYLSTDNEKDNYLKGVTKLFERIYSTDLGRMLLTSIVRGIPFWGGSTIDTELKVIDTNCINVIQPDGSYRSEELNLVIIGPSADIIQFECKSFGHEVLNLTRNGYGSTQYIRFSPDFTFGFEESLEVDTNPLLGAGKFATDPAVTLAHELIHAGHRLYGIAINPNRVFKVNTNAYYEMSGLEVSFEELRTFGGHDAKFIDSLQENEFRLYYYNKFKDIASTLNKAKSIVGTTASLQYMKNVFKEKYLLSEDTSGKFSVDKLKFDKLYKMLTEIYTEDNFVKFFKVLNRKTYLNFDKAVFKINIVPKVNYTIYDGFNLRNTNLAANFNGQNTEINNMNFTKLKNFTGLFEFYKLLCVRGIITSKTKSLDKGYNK
Sequence of Botulinum neurotoxin type A (Clostridium botulinum) (P0DPI0 2-448 limits assumed): as above

Turning to `O=C(CC(CCOCCc1ccc(F)cc1)c1ccc(Cl)cc1Cl)NO` (stereo not drawn), inhibition in data set [1] was half-maximal at 0.97 µM (IC50). Also, in [2], the affinity, expressed as Ki, was 2.1 µM.
Consider `O=C(CC(CCOCc1ccccc1)c1ccc(Cl)cc1Cl)NOC(=O)NCc1ccccc1` (stereo not drawn), for which, in data set [3], the Activity entry is “Toxic”. In addition, the inhibition entry in data set [4] is “inactive”.
In the case of `O=C(/C=C/c1ccc(Cl)cc1Cl)NOC(=O)NCc1ccccc1`, in [5], the inhibition result was “inactive”. Besides, the Activity entry in [6] is given as “Toxic”.
For the molecule `O=C(CC(CC(=O)Nc1ccc(Br)cc1)c1ccc(Cl)cc1Cl)NO` (stereo not drawn), the IC50 in data set [1] was 6.4 µM.
In the case of `COc1cc(F)ccc1NC(=O)CC(CC(=O)NO)c1ccc(Cl)cc1Cl` (stereo not drawn), half-maximal inhibition in data set [1] (IC50) required 1.1 µM. Besides, the Ki in data set [2] came to 1 µM.
For the molecule `O=C(CC(CCO)c1ccc(Cl)cc1Cl)NO` (stereo not drawn), the Activity result in [7] is reported as “Non-toxic”.
The molecule `Cc1ccccc1NC(=O)CC(CC(=O)NOC(=O)NCc1ccccc1)c1ccc(Cl)cc1Cl` (stereo not drawn) displayed a 50% effective concentration (EC50) in [8] of 209 µM.
`C=CCOCCC(CC(=O)NO)c1ccc(Cl)cc1Cl` (stereo not drawn) returned an IC50 in data set [1] of 5.4 µM.
On the same count and under the same terms, in the case of `O=C(CC(CC(=O)NCCc1ccc(F)cc1)c1ccc(Cl)cc1Cl)NO` (stereo not drawn) it was 2.6 µM; in that of `O=C(CC(CCOCC12CC3CC(CC(Br)(C3)C1)C2)c1ccc(Cl)cc1Cl)NO` (stereo not drawn), 13 µM.
For the molecule `O=C(CC(CCOCCc1ccc(F)cc1)c1ccc(Cl)cc1Cl)NOC(=O)NCc1ccccc1` (stereo not drawn), the Activity result in [3] is reported as “Toxic”. For the same molecule, in [4], the inhibition entry was “inactive”.
For `COc1ccc(CCNC(=O)CC(CC(=O)NO)c2ccc(Cl)cc2Cl)cc1` (stereo not drawn), the IC50 in data set [1] was determined as 6.7 µM.
Take `O=C(CC(CC(=O)NCCC1CC1)c1ccc(Cl)cc1Cl)NO` (stereo not drawn): the IC50 in data set [1] stood at 9.2 µM.
For the molecule `O=C(CC(CCOCC12CC3CC(CC(Br)(C3)C1)C2)c1ccc(Cl)cc1Cl)NOC(=O)NCc1ccccc1` (stereo not drawn), the EC50 in data set [8] is over 1000 µM.
For the molecule `O=C(CC(CCOCc1ccccc1)c1ccc(Cl)cc1Cl)NO` (stereo not drawn), the IC50 in [1] was determined as 2.9 µM.
In the case of `O=C(CC(CCO)c1ccc(Cl)cc1Cl)NOC(=O)NCc1ccccc1` (stereo not drawn), in data set [9], the inhibition result was “Active”.
With `Cc1ccccc1NC(=O)CC(CC(=O)NO)c1ccc(Cl)cc1Cl` (stereo not drawn), in data set [1], the IC50 was 2 µM.
`O=C(CC(CC(=O)Nc1ccc(Br)cc1)c1ccc(Cl)cc1Cl)NOC(=O)NCc1ccccc1` (stereo not drawn): a half-maximal effect in data set [8] (EC50) was put at 198 µM.
